{"data": "Measurements gathered from unrelated publications", "target": "LIM domain kinase 1 (LIMK1, Homo sapiens, UniProt P53667)"}
{"Compound": "CC(C)(C)c1cc(C=C(C#N)C#N)cc(Br)c1O", "read-out": "enzyme activity", "action": "inhibitor", "tested at": "0.5 µM", "quantity": "remaining activity", "value": "98.5%"}
{"Compound": "COc1cc(Nc2ncc(F)c(Nc3ccc4c(n3)NC(=O)C(C)(C)O4)n2)cc(OC)c1OC", "read-out": "binding", "technique": "competition with immobilised ligand", "tested at": "10 µM", "quantity": "inhibition", "value": "85%"}
{"Compound": "Cn1cc(-c2cc(F)cc(N3CCn4c(cc5c4CCCC5)C3=O)c2CO)cc(Nc2ccc(N3CCN(C4COC4)CC3)cn2)c1=O", "read-out": "enzyme activity", "action": "inhibitor", "tested at": "0.1 µM", "quantity": "inhibition", "value": "2%"}
{"Compound": "N#CC1(c2ccccn2)CCN(Cc2cc(C(=O)O)c(=O)n3ccccc23)CC1", "read-out": "cell-free assay", "technique": "competition with immobilised ligand", "tested at": "1 µM", "quantity": "remaining binding", "value": "100%"}
{"Compound": "O=c1[nH]c2ccccc2n1C1CCN(Cc2ccc(-c3[nH]c4cc5ncnc5cc4nc3-c3ccccc3)cc2)CC1", "read-out": "cell-free assay", "tested at": "0.5 µM", "quantity": "remaining signal", "value": "110%"}
{"Compound": "Nc1ncc(-c2nc(N3CCOCC3)nc(N3CCOCC3)n2)c(C(F)F)n1", "read-out": "binding", "technique": "competition with immobilised ligand", "tested at": "10 µM", "quantity": "remaining binding", "value": "86%"}
{"Compound": "Cn1cc(-c2cccc(N3CCc4c(sc5c4CC(C)(C)C5)C3=O)c2CO)cc(Nc2ccncn2)c1=O", "read-out": "enzyme activity", "action": "inhibitor", "tested at": "1 µM", "quantity": "inhibition", "value": "9%"}
{"Compound": "Cn1cncc1[C@](O)(COc1ccc(C#N)cc1-c1ccc(OC(F)(F)F)cc1)c1ccc(C#N)cc1", "read-out": "cell-free assay", "technique": "competition with immobilised ligand", "tested at": "1 µM", "quantity": "remaining binding", "value": "89%"}
{"Compound": "COc1ncccc1-c1cnn2ccc(N3CCN(C(=O)OC(C)C)CC3)nc12", "read-out": "binding", "technique": "competition with immobilised ligand", "tested at": "1 µM", "quantity": "remaining binding", "value": "100%"}
{"Compound": "Cc1nn(C)cc1-c1nc2c(N3CCN(Cc4ccc(Cl)cc4)CC3)c(Cl)cnc2[nH]1", "read-out": "binding", "technique": "competition with immobilised ligand", "tested at": "1 µM", "quantity": "remaining binding", "value": "58%"}
